Series [1] in a line: folding enthalpy; higher = less favourable; fluorescence melt of hairpins on a sequencing array, two-state fit. Particulars: sodium 0.088 M. An outline of the steps: (§1)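 Cy3 signals were normalised both to pre-quench Cy3 and to control constructs. They came from library hairpins carrying annealed Cy3 and quencher oligos on a sequenced MiSeq flow cell, imaged in 50 mM Na-HEPES pH 8.0, 25 mM NaCl, in 2.5 °C steps up to 60 °C. Bootstrapped two-state fits gave melting temperature and folding enthalpy, and four replicates were combined by inverse variance. Fitted temperatures were then raised by 9.35 °C to match UV melts.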

A short description of series [2]: melting temperature; fluorescence melt of hairpins on a sequencing array, two-state fit, raised by 9.35 °C to match UV melts. Particulars: sodium 0.088 M. An outline of the steps: as §1

On to GGAGTTGCGAAAGCATCC (((..(((....)))))), for which, in series [1], the folding enthalpy was -12.7 kcal/mol. Besides, in series [2], the Tm was determined as 32.5 °C.

In the case of GGAGTTGGAAACAATTCC (((.(((....))).))), the folding enthalpy in series [1] was -29.6 kcal/mol. In series [2], the Tm is 43 °C.

With GGAGTTGGAAACGATTCC (((.(.(....).).))), in series [1], the folding enthalpy is -19.6 kcal/mol. Also, in series [2], the Tm came to 40.8 °C.

Regarding GGATAACGAAAGTTGTCC (((.(((....))).))), the folding enthalpy in series [1] is -47.7 kcal/mol. Besides, the Tm in series [2] came out at 52.7 °C.

As to GGATAAGGAAACTTATTC (.(((((....))))).), in series [1], the folding enthalpy was -21.2 kcal/mol. In series [2], the Tm stood at 30.4 °C.

Take GGATACGAAAGTAAGTCC ((((((....)))..))): in series [1], the folding enthalpy is -9.06 kcal/mol. The Tm in series [2] is 22.2 °C.

Regarding GGATACGAAAGTAATCC ((((((....))).))), the folding enthalpy in series [1] was -27 kcal/mol. The Tm in series [2] is 44.6 °C.

As for GGATACGCGAAAGCGTCC (((..(((....)))))), the folding enthalpy in series [1] was -8.9 kcal/mol. Also, in series [2], the Tm is 33 °C.

With GGATACGGAAACGTATCC (((((((....))))))), the folding enthalpy in series [1] is -40.9 kcal/mol. In series [2], the Tm was 64.2 °C.

As for GGATAGCGAAAGCTCTCC (((.(((....))).))), the folding enthalpy in series [1] is -30.9 kcal/mol. For the same sequence, in series [2], the Tm is 45.4 °C.

For the sequence GGATAGCGAAAGCTTCC (((.(((....)))))), the folding enthalpy in series [1] was -19 kcal/mol. The Tm in series [2] was found to be 48.1 °C.

For the sequence GGATATGAAAATATCC ((((((....)))))), the folding enthalpy in series [1] is -31.6 kcal/mol. In series [2], the Tm stood at 50.9 °C.

As to GGATATTCGAAAGAATCC (((..(((....)))))), in series [1], the folding enthalpy is -13.6 kcal/mol. Besides, the Tm in series [2] was found to be 26.9 °C.

As for GGATCAGGAAACCGATCC (((((.(....).))))), in series [1], the folding enthalpy was -39 kcal/mol. In series [2], the Tm amounted to 46.4 °C.

As for GGATCCGAAAGGAATCC ((((((....))).))), the folding enthalpy in series [1] was -31.7 kcal/mol. For the same sequence, the Tm in series [2] was 50.8 °C.

In the case of GGATCCGAAAGGACATCC ((((((....)))..))), the folding enthalpy in series [1] was -17.6 kcal/mol. In addition, the Tm in series [2] turned out to be 37.2 °C.

With GGATCCGAAAGGACCTCC ((((((....)))..))), the folding enthalpy in series [1] is -15.5 kcal/mol. In series [2], the Tm was 47.2 °C.

Consider GGATCCGAAAGGATGTCC ((((((....)))..))), for which the folding enthalpy in series [1] was -12.5 kcal/mol. For the same sequence, the Tm in series [2] was 35.2 °C.

Regarding GGATCCGAAAGGATTCC ((((((....))).))), in series [1], the folding enthalpy is -30.2 kcal/mol. Besides, the Tm in series [2] was 51.7 °C.

For GGATCGAAAGATCC (((((....))))), the folding enthalpy in series [1] is -29.6 kcal/mol. In addition, the Tm in series [2] was 65.3 °C.

Regarding GGATCGCGAAAGCGTCC (((.(((....)))))), the folding enthalpy in series [1] was -22.7 kcal/mol. In series [2], the Tm was 52.6 °C.

Take GGATCGGCGAAAGCCTCC (((..(((....)))))): the folding enthalpy in series [1] is -11.1 kcal/mol. Besides, the Tm in series [2] stood at 28.4 °C.

With GGATCTGGAAACAGATCC (((((((....))))))), the folding enthalpy in series [1] is -47.9 kcal/mol. Further, in series [2], the Tm turned out to be 62.4 °C.

On to GGATCTGGAAACAGATTC (.(((((....))))).), for which the folding enthalpy in series [1] is -28.9 kcal/mol. The Tm in series [2] was 46.2 °C.

As for GGATGCGAAAGCAAGTCC ((((((....)))..))), in series [1], the folding enthalpy is -13.7 kcal/mol. Also, the Tm in series [2] came out at 35.5 °C.

Regarding GGATGCGAAAGCAATCC ((((((....))).))), the folding enthalpy in series [1] was -27.8 kcal/mol. Moreover, in series [2], the Tm was found to be 57.9 °C.

For the sequence GGATGCGCGAAAGCGTCC (((..(((....)))))), the folding enthalpy in series [1] was -12.3 kcal/mol. The Tm in series [2] turned out to be 41 °C.

With GGATGGCGAAAGCCGTCC (((.(((....))).))), in series [1], the folding enthalpy was -28.8 kcal/mol. In addition, the Tm in series [2] is 68.8 °C.

In the case of GGATGGGGAAACCCACCC ((.((((....)))).)), the folding enthalpy in series [1] is -24.1 kcal/mol. Besides, in series [2], the Tm came out at 45.1 °C.

As to GGATGGGGAAACTCGTCC (((.(.(....).).))), the folding enthalpy in series [1] is -25.2 kcal/mol. Further, in series [2], the Tm came out at 38.5 °C.

Consider GGATGTACGAAAGTATCC (((..(((....)))))), for which the folding enthalpy in series [1] was -20.2 kcal/mol. The Tm in series [2] is 37.9 °C.

For GGATGTCGAAAGACCTCC (((.(((....))).))), the folding enthalpy in series [1] was -29 kcal/mol. The Tm in series [2] was found to be 46.5 °C.

As for GGATGTGGAAACACGTTC (.(.(((....))).).), the folding enthalpy in series [1] is -21.3 kcal/mol. Besides, the Tm in series [2] amounted to 35.8 °C.

In the case of GGATGTGGAAACGCATCC (((((.(....).))))), in series [1], the folding enthalpy is -41.4 kcal/mol. For the same sequence, the Tm in series [2] came to 52.2 °C.

For GGATGTGGAAACGTATCC ((((..(....)..)))), the folding enthalpy in series [1] was -22.3 kcal/mol. Moreover, the Tm in series [2] stood at 35.1 °C.

For the sequence GGATTAACGAAAGTTTCC (((..(((....)))))), the folding enthalpy in series [1] is -19.4 kcal/mol. Further, the Tm in series [2] is 28.2 °C.

On to GGATTACGAAAGTATCC (((.(((....)))))), for which the folding enthalpy in series [1] was -22.2 kcal/mol. Besides, the Tm in series [2] amounted to 42.3 °C.

As for GGATTAGGAAACCAATCC (((((.(....).))))), the folding enthalpy in series [1] was -34 kcal/mol. For the same sequence, in series [2], the Tm amounted to 34.4 °C.

In the case of GGATTAGGAAACTAATCC (((((((....))))))), the folding enthalpy in series [1] was -40.5 kcal/mol. Further, the Tm in series [2] came to 55 °C.

In the case of GGATTCACGAAAGTGTCC (((..(((....)))))), the folding enthalpy in series [1] was -12.5 kcal/mol. For the same sequence, the Tm in series [2] is 29.8 °C.

As to GGATTCCGAAAGGATCC (((.(((....)))))), the folding enthalpy in series [1] is -29.1 kcal/mol. Also, the Tm in series [2] came out at 49.6 °C.

With GGATTCGAAAGAAAATCC ((((((....)))..))), the folding enthalpy in series [1] is -21.4 kcal/mol. Moreover, the Tm in series [2] stood at 29.9 °C.

On to GGATTCGGAAACGGATTC (.((.((....)).)).), for which, in series [1], the folding enthalpy was -16.7 kcal/mol. The Tm in series [2] amounted to 32.3 °C.

In the case of GGATTGCGAAAGCAGTCC (((.(((....))).))), the folding enthalpy in series [1] was -38.5 kcal/mol. Further, the Tm in series [2] was determined as 60.2 °C.

Turning to GGATTGGGAAACCAATTC (.(((((....))))).), the folding enthalpy in series [1] was -28 kcal/mol. Moreover, the Tm in series [2] was 44.2 °C.

As to GGATTGGGAAACTAATCC (((((.(....).))))), in series [1], the folding enthalpy was -33.9 kcal/mol. Further, the Tm in series [2] was found to be 43.5 °C.

As for GGATTGGGAAACTAGTCC (((.(.(....).).))), the folding enthalpy in series [1] was -23.6 kcal/mol. In addition, the Tm in series [2] is 27.3 °C.

Take GGATTGGGAAACTGATCC ((((..(....)..)))): the folding enthalpy in series [1] was -28.1 kcal/mol. Also, in series [2], the Tm is 34.4 °C.

Turning to GGATTTCGAAAGAAGTCC (((.(((....))).))), the folding enthalpy in series [1] was -36.2 kcal/mol. Besides, in series [2], the Tm turned out to be 49.3 °C.

Take GGCAAAGGAAACTTCGCC (((.(((....))).))): the folding enthalpy in series [1] was -29.7 kcal/mol. The Tm in series [2] is 41 °C.

With GGCAAATCGAAAGATGCC (((..(((....)))))), the folding enthalpy in series [1] was -29.8 kcal/mol. Moreover, in series [2], the Tm was found to be 47.6 °C.

For GGCAACCGAAAGGTCGCC (((.(((....))).))), in series [1], the folding enthalpy was -37.3 kcal/mol. Also, the Tm in series [2] was found to be 58.9 °C.

For GGCAACGAAAGTTAGGCC ((((((....)))..))), the folding enthalpy in series [1] is -28.3 kcal/mol. In series [2], the Tm amounted to 46.2 °C.

With GGCAACGAAAGTTGGGCC ((((((....)))..))), the folding enthalpy in series [1] is -16.9 kcal/mol. Moreover, the Tm in series [2] was 44.6 °C.

Consider GGCAACGAAAGTTTGGCC ((((((....)))..))), for which the folding enthalpy in series [1] was -27.3 kcal/mol. Further, the Tm in series [2] turned out to be 46.4 °C.

Values taken from the array DNA melting data of Ke et al. (doi:10.1101/2024.01.08.574731).
